A short description of data set [1]: Electrochemically observed pKa (pKred) of aziridines. It is filed as physicochemical. The settings on record: read-out: pKred.
Data set [2] can be described thus: Observed rate of hydrolysis (logKobs) (pH=4.0). The format is ADME. Put shortly:
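Hydrolysis followed by cyclic voltammetry at 20 °C in deaerated 0.1 M acetate buffers (pH 5.0–3.5) or 0.02 M NaH2PO4 (pH 3.5, 3.0), ionic strength 0.1 M (NaNO3). Decrease of the parent cathodic peak tracked over time. Pseudo-first-order kobs from linear regression of log concentration versus time.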

Data set [3] in a line: log 1/LD50 for LD50 (mmol/kg). The format is ADME.
Data set [4] is described as follows: E1/2 for the half-wave potential at pH=7.0 in V57. The format is ADME.
The test system of data set [5] is L1210. The experiment in a line: log 1/D125 for the dose (mmol/kg) to give 125%T/C ratio (L1210) in vivo. It is filed as functional, Mus musculus.
The subject of a further data set is B16. Description: log 1/D125 or the dose (mmol/kg) to give 125%T/C ratio (B16) in vivo. It is filed as functional, Mus musculus.
The subject of data set [6] is L1210. The experiment in a line: log 1/ID75 for the in vitro clonogenic L1210 assay with ID75 in umol/L. The format is functional, Mus musculus.
A short description of data set [7]: log KGSH for the rate k of glutathione (GSH) consumption in 1/s. The format is functional.
The next data set relates to Fungi. The experiment in a line: log 1/MIC for fungi in mmol/L. The format is functional.
Data set [8] in a line: log 1/anion production. The format is functional.
Data set [9] can be described thus: HPLC capacity factor (logK). It is filed as ADME.
Data set [10] can be described thus: Partition coefficient (logP). Particulars: octanol/water. It is filed as physicochemical. Put shortly:
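Micro shake-flask: buffered aqueous compound solution (pH 6.50) shaken with an equal volume of water-saturated 1-octanol at room temperature, 3 × 120 s. Centrifuged 14000g, 15 min. Aqueous phase analysed by RP-HPLC against the unshaken solution (methanol 30, 50 or 70 wt%, 1.0 mL/min, UV 254 nm). Run in duplicate, or quadruplicate if needed.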

A further data set concerns Nucleic Acid. Description: DNA cross link ratio at pH=5.0 and 50 umol/L compound. It is filed as functional.

What is called logP is a log measure of how a compound divides between an organic and an aqueous phase. The low end stands for lower lipophilicity, the high end for higher lipophilicity.

The structures appear in SMILES notation.

For `CC1=C(N2CC2C)C(=O)C(C)=C(N2CC2C)C1=O` (stereo not drawn), the pKa in data set [1] came out at 8.6. Moreover, the Log Kobs in data set [2] is -2.61. Further, in data set [3], the “Log 1/LD50 (mM kg-1)” value was found to be 1.4. The same compound showed an E 1/2 in data set [4] of -0.187. Moreover, in the data set on L1210 [5], the “Log 1/D125 (L1210) (mM kg-1)” value came to 1.47. The “Log 1/D125 (mM kg-1)” value in the data set on B16 was 2.27.

Consider `OCC/N=C1C(O)=C(N2CC2)/C(=N\CCO)C(O)=C/1N1CC1`, for which the pKa in [1] is 9.5. For the same compound, in the data set on L1210 [6], the “Log 1/ID75 (uM L-1)” value was determined as 0.42. The compound also returned a Log Kobs in data set [2] of -2.8. Besides, the E 1/2 in [4] is -0.385. Further, the “Log 1/D125 (L1210) (mM kg-1)” value in the data set with L1210 [5] worked out at 3.39. In the data set on B16, the “Log 1/D125 (mM kg-1)” value was determined as 3.94.

Consider `O=C1C(F)=C(N2CC2)C(=O)C(F)=C1N1CC1`, for which, in [1], the pKa was found to be 7.2. The compound also returned a Log k GSH (s-1) in [7] of -2.21. The compound further gave a Log Kobs in data set [2] of -4.03. Further, the “Log 1/MIC (mM L-1)” value with Fungi turned out to be 1.75. Also, the Log 1/conc (mM min-1 L-1) in data set [8] was found to be 1.72. For the same compound, the E 1/2 in data set [4] is -0.087.

Turning to `COC1=C(N2CC2)C(=O)C(OC)=C(N2CC2)C1=O`, the pKa in data set [1] amounted to 8. The “Log 1/ID75 (uM L-1)” value in the data set with L1210 [6] is 0.15. In data set [2], this compound gave a Log Kobs of -3.26. This compound yielded an E 1/2 in data set [4] of -0.179. The “Log 1/D125 (L1210) (mM kg-1)” value in the data set with L1210 [5] was determined as 2.38. The “Log 1/D125 (mM kg-1)” value in the data set on B16 turned out to be 3.53.

In the case of `CC1CN1C1=C(F)C(=O)C(N2CC2C)=C(F)C1=O` (stereo not drawn), the pKa in data set [1] is 7.9. The “Log K” value in data set [9] amounted to 0.444. Further, in the data set on L1210 [6], the “Log 1/ID75 (uM L-1)” value came out at 1.49. Moreover, in the data set with Fungi, the “Log 1/MIC (mM L-1)” value was 1.5. In addition, in data set [8], the Log 1/conc (mM min-1 L-1) amounted to 1.77. Further, the “Log 1/LD50 (mM kg-1)” value in data set [3] stood at 1.5. Moreover, in data set [4], the E 1/2 was -0.093.

As for `C/N=C1C=C(O)/C(=N/C)C=C/1O`, in data set [9], the Log K was -0.611. Besides, the logP in [10] was 0.34.

Take `NC(=O)OCCC1=C(N2CC2)C(=O)C(Br)=C(N2CC2)C1=O`: the pKa in data set [1] came out at 8.9. Besides, the Log k GSH (s-1) in [7] is -3.6. For the same compound, the “Log 1/ID75 (uM L-1)” value in the data set on L1210 [6] is reported as 2.45. This compound registered a Log Kobs in [2] of -4.49. The “Log 1/MIC (mM L-1)” value in the data set with Fungi worked out at 0.25. For the same compound, the Log 1/conc (mM min-1 L-1) in data set [8] was found to be 2.48. The “Log 1/LD50 (mM kg-1)” value in data set [3] is on record as 1.05. For the same compound, in [4], the E 1/2 was -0.201. In addition, the “Log 1/D125 (L1210) (mM kg-1)” value in the data set with L1210 [5] is reported as 2. For the same compound, the “Log 1/D125 (mM kg-1)” value with B16 is 2.68.

Take `CC1CN1C1=C(F)C(=O)C(N2CC2C)=C(N2CC2C)C1=O` (stereo not drawn): in data set [1], the pKa was 8.2. Further, the “Log 1/ID75 (uM L-1)” value in the data set with L1210 [6] worked out at 2.01. The “Log 1/MIC (mM L-1)” value in the data set on Fungi worked out at 1.18. In addition, the “Log 1/LD50 (mM kg-1)” value in [3] was 1.45. In data set [4], this compound registered an E 1/2 of -0.195.

With `CCC1=C(N2CC2)C(=O)C(Br)=C(N2CC2)C1=O`, the pKa in data set [1] amounted to 8.8. Further, the Log k GSH (s-1) in data set [7] was -3. The “Log 1/ID75 (uM L-1)” value in the data set on L1210 [6] turned out to be 2.82. Further, the Log Kobs in [2] was -4.3. The “Log 1/MIC (mM L-1)” value in the data set on Fungi is 1.57. The DNA cross-link ratio in the data set on Nucleic Acid stood at 0.15. The Log 1/conc (mM min-1 L-1) in [8] was determined as 2.42. In addition, the “Log 1/LD50 (mM kg-1)” value in data set [3] is reported as 1.39. In addition, the E 1/2 in [4] was -0.21. Moreover, the “Log 1/D125 (L1210) (mM kg-1)” value in the data set with L1210 [5] is listed as 1.41. The “Log 1/D125 (mM kg-1)” value in the data set on B16 was 2.6.

As for `CC1CN1C1=CC(=O)C(N2CC2C)=CC1=O` (stereo not drawn), in data set [1], the pKa was 8.1. Moreover, the “Log K” value in [9] was 0.152. For the same compound, the “Log 1/ID75 (uM L-1)” value in the data set on L1210 [6] was determined as 1.03. In addition, the Log Kobs in data set [2] is -1.55. In addition, the “Log 1/MIC (mM L-1)” value in the data set with Fungi was found to be 0.44. Besides, the Log 1/conc (mM min-1 L-1) in data set [8] stood at 1.75. For the same compound, in [3], the “Log 1/LD50 (mM kg-1)” value came to 1.16. In data set [4], this compound displayed an E 1/2 of -0.115. Further, the “Log 1/D125 (L1210) (mM kg-1)” value in the data set on L1210 [5] is on record as 1.64. Also, in the data set on B16, the “Log 1/D125 (mM kg-1)” value came out at 2.12.

On to `C/N=C1\C=C(O)c2ccccc2C1=O`, for which the “Log K” value in data set [9] worked out at 0.279. In [10], this compound showed a log partition coefficient (logP) of 1.74.

Take `CCC1=C(N2CC2)C(=O)C(C)=C(N2CC2)C1=O`: the pKa in [1] turned out to be 8.7. This compound also displayed a Log k GSH (s-1) in [7] of -5. In data set [9], the “Log K” value was 0.291. This compound gave a Log Kobs in [2] of -3.59. The “Log 1/MIC (mM L-1)” value with Fungi is 0.77. For the same compound, the DNA cross-link ratio in the data set with Nucleic Acid was found to be 0.23. Moreover, in [8], the Log 1/conc (mM min-1 L-1) is 0.87. Besides, the “Log 1/LD50 (mM kg-1)” value in data set [3] is 1.46. The E 1/2 in [4] was -0.227. In addition, the “Log 1/D125 (mM kg-1)” value with B16 is 3.25.

As to `O=C1C=C(Cl)C(=O)c2ccccc21`, the “Log K” value in [9] is 0.659. In [10], this compound yielded a lipophilicity (logP) of 2.15.

These data come from ChEMBL document CHEMBL1129476, “In vivo activity and hydrophobicity of cytostatic aziridinyl quinones” (J Med Chem, 1996).
